Compound activity (PubChem)
FXN GAA850 act = frataxin GAA850 promoter activation; HEK293 lucGAA850 FXN promoter luciferase reporter, 24 h; percent of 10 µM SAHA response; activation, % at 6 µM; hit rate 0.56% among 360,000; AID 540364;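 active means activation above the average of all compounds screened plus 3 SD, cutoff fixed separately per campaign, cut at about 7.5% in these data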
UPR CHOP act = apoptotic UPR (CHOP) activation; hit rate 0.34% among 330,000; activation, % at 10 µM; CHO-CHOP luciferase reporter, luminescence; percent of tunicamycin response over DMSO baseline; AID 449763;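 active means at 10 µM dose, activation of 40% or more, normalized to positive control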
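measured by = luciferase luminescence | assay system = CHO-CHOP cells, stable luciferase reporter of PERK-eIF2a-CHOP signalling | amount = 500 reporter cells seeded per well | timing = 6 h compound exposure at 37 °C after overnight seeding | controls = positive tunicamycin 10 µg/mL, negative DMSO alone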
XBP1 UPR activ = activators of adaptive arm of unfolded protein response (XBP1) | activation, % at 20 µM | CHO-XBP1 luciferase reporter, IRE1-XBP1 UPR activation, luminescence; percent of tunicamycin response, DMSO as zero | hit rate 0.33% among 330,000;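 active means versus positive control, 20 µM dose yields 30% or more activation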
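incubation = overnight seeding at 37 °C, 6 h compound treatment at 37 °C | assay system = CHO-XBP1 cells stably carrying IRE1-XBP1-driven luciferase reporter | input = 1000 cells per well | detection = luciferase luminescence | dosing = single point, 20 µM final compound, 1% DMSO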
CHOP inh = CHOP inhibition in unfolded protein response | hit rate 3.8% among 220,000 | CHO-K1 CHOP-promoter luciferase, tunicamycin-induced, 15-18 h | inhibition, % at 10 µM;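 active means compounds that reduced the stress-induced luciferase reporter signal by more than about 70% of percent inhibition, limit read from the data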
CHOP confirm = confirmation of CHOP induction inhibitors; shares compounds with CHOP inh; CHO-CHOP promoter luciferase reporter, tunicamycin-induced, luminescence; inhibition, % at 10 µM; hit rate 45% among 2,100; AID 504437;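 active means mean of three repeat readings of reporter signal inhibition above a set limit, cut at about 70% in these data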
Of the large screens only hits and unclear results are named; the others gave an inactive call (follow-up assays come after a bar, where shown). Many of the other results were omitted from the sample, so hits are more common in it than they were.

CCC(=O)N1N=C(c2c(-c3ccccc3)c3cc(Cl)ccc3[nH]c2=O)CC1c1ccco1 (configuration not stated)	CHOP inh 103 | CHOP confirm 116
Nc1ccn([C@@H]2O[C@H](CNS(=O)(=O)c3cc4ccccc4s3)[C@@H](O)[C@H]2O)c(=O)n1	none (no result: UPR CHOP act, XBP1 UPR activ, CHOP inh)
O=C(Nc1ccc(Oc2cccc(C(F)(F)F)c2)nc1)c1ccco1	none
O=C(O)c1ccccc1C(=O)Nc1ccccc1	none
Cc1cc(C)cc(Oc2cc(NC(=O)c3cn(C)nc3C)cc([N+](=O)[O-])c2)c1	none
CCOC(=O)C(CCCOc1ccccc1)C(=O)OCC	none
CCCCn1c(/N=C/c2c[nH]c3ccccc23)nc2ccccc21	CHOP inh 111.0 | CHOP confirm 116.7
CC(=O)Nc1cc(-c2cccc(F)c2)cn2c(-c3ccc(F)cc3)cnc12	none (no result: UPR CHOP act, XBP1 UPR activ, CHOP inh)
CCOCCCN1CN(Cc2ccco2)CNC1=S	none
CCN(CC)CCOC(=O)c1ccc(N/C=C(/C#N)c2nc(-c3cccc(OC)c3)cs2)cc1	CHOP inh 104.7 | CHOP confirm 79.5
COc1cccc(CN2CCC2(C)C(=O)Nc2cnc3ccccc3c2)c1F (configuration not stated)	none (no result: UPR CHOP act, XBP1 UPR activ, CHOP inh)
COCCn1c(=NC(=O)/C=C/c2cccs2)sc2cc(NC(C)=O)ccc21	CHOP inh 105 | CHOP confirm 79
C=CCN(c1ccc(F)cc1)S(=O)(=O)c1cc(C(=O)NC2CC2)ccc1Cl	none (no result: UPR CHOP act, XBP1 UPR activ, CHOP inh)
COCCn1cnc2c(c1=O)c1nc3ccccc3nc1n2/N=C/c1cccc(OC)c1	CHOP inh 101 | CHOP confirm 107
COc1cc2c(cc1OC)C(COc1ccccc1OC)N(C(=O)C(C)C)CC2 (configuration not stated)	none
CSc1cccc(NC(=O)COc2cccc3ccccc23)c1	CHOP inh 106 | CHOP confirm inactive
CCn1ncc(Cl)c1C(=O)Nc1cc(Cl)ccc1Cl	CHOP inh 100 | CHOP confirm inactive
COC(=O)Oc1ccc(/C=N/NC(=O)CSCc2ccccc2Br)cc1OC	CHOP inh 96 | CHOP confirm 75
O=C(CCl)N(c1ccccc1)C1CCCCC1	CHOP inh 107.4 | CHOP confirm inactive
CC1(C)CC(=O)C=C(c2ccc(-c3cccc4c3sc3ccccc34)cc2)C1=O	none (no result: UPR CHOP act, XBP1 UPR activ, CHOP inh)
Cc1ccc(-c2nnn3c2nc(Cl)c2ccccc23)cc1	none (no result: UPR CHOP act, XBP1 UPR activ)
CC(=NCc1ccccc1)c1ccc(O)cc1O	none (no result: UPR CHOP act, XBP1 UPR activ, CHOP inh)
Cc1nc(Nc2ccc(F)cc2)[nH]c(=O)c1CCC(C)C	CHOP inh 104 | CHOP confirm 107
CCc1ccc(C2=C/C(=C/c3cccnc3)C(=O)O2)cc1	CHOP inh 103.2 | CHOP confirm inactive
COc1cc(CN2C[C@@H](CO)O[C@@H](n3cnc4c(N5CCOCC5)ncnc43)C2)cc(OC)c1OC	none (no result: UPR CHOP act, XBP1 UPR activ, CHOP inh)
Cc1ccc(-c2cc3c(nn2)-c2ccccc2C3=O)cc1	CHOP inh 100.6 | CHOP confirm 107.8
CN1CCN(c2ccc(C(=O)c3cn(-c4ccc(F)c(Cl)c4)nn3)cc2)CC1	none
CN1C(=O)NC(c2ccccc2)C2=C1CN(c1ccc3ccccc3c1)C2=O (configuration not stated)	CHOP inh 96 | CHOP confirm inactive
Cc1cccc(Oc2ccc(N)cc2)c1	none
Cc1cccc(NC(=O)c2nc[nH]c2C(=O)NC[C@H](C)O)c1	none (no result: UPR CHOP act, XBP1 UPR activ, CHOP inh)
CN(CCCC[C@H](CNCc1ccc(-c2ccccc2)cc1)N1C[C@H](c2ccccc2)N(CCc2ccc(Cl)c(Cl)c2)C(=O)C1=O)Cc1ccc(-c2ccccc2)cc1	CHOP inh 107 (no result: FXN GAA850 act, UPR CHOP act, XBP1 UPR activ) | CHOP confirm 112
Cc1ccc(C2C(/C=C3/SC(=S)NC3=O)=C(c3cccs3)Oc3ccccc32)cc1 (configuration not stated)	CHOP inh 99 | CHOP confirm inactive
COc1ccc(OC)c(-c2csc3nnc(SCC(=O)Nc4ccc(NC(C)=O)cc4)n23)c1	none
CCOC(=O)c1cc([N+](=O)[O-])c([N+](=O)[O-])cc1NC(C)=O	CHOP inh 107 (no result: UPR CHOP act, XBP1 UPR activ) | CHOP confirm 91
CC(C)N1CCC(C)(C(=O)Nc2cccc3c2CCCC3)C1 (configuration not stated)	none (no result: UPR CHOP act, XBP1 UPR activ, CHOP inh)
COc1ccc(NC(=O)C2(C)CCN2CC2CCCCC2)cc1OC (configuration not stated)	none (no result: UPR CHOP act, XBP1 UPR activ, CHOP inh)
Cc1ccc(NC(=O)CNc2cccc(S(=O)(=O)N3CCOCC3)c2)cc1F	none (no result: CHOP inh)
Cc1cc(C)cc(CC(=O)N2CCC2(C)C(=O)NS(=O)(=O)c2ccc(Br)cc2)c1 (configuration not stated)	none (no result: UPR CHOP act, XBP1 UPR activ, CHOP inh)
CC(C)C(=O)N1CCCC1(C)C(=O)Nc1ccc2c(c1)OCO2 (configuration not stated)	none (no result: UPR CHOP act, XBP1 UPR activ, CHOP inh)
O=C(CN1c2ccccc2Sc2ccccc21)NNC(=O)Nc1cccc(Cl)c1	CHOP inh 103 | CHOP confirm 118
Nc1nonc1C(=O)NCCN=Cc1cc(Cc2ccccc2)cc(Br)c1O	CHOP inh 104 | CHOP confirm inactive
CCOC(=O)C1(C)CCCN(C(=O)c2ccc3c(c2)CCO3)C1 (configuration not stated)	none (no result: UPR CHOP act, XBP1 UPR activ, CHOP inh)
CC(CNC(=S)Nc1cc(F)cc(F)c1)CSc1ccc(Cl)cc1 (configuration not stated)	CHOP inh 97 | CHOP confirm 86
Cc1ccc(/C=C2/NC(=O)N(c3ccccc3)C2=O)o1	none
CCOc1ccc(NC(=O)c2ccc(F)c(S(=O)(=O)N3CCN(c4ccccn4)CC3)c2)cc1	none
COc1cc(-c2nc3ccc4ccccc4c3c3c2CCC3)cc(OC)c1O	CHOP inh 102 | CHOP confirm 106
COc1ccc(CNCC(O)(c2ccc(F)cc2)c2ccc(F)cc2)cc1OC	none (no result: CHOP inh)
C/C(=N\Nc1nc2ccccc2[nH]1)c1ccc([N+](=O)[O-])cc1	CHOP inh 102.3 | CHOP confirm inactive
COc1ccc(OCCCC(=O)OCC(=O)Nc2ncc(Cl)cc2Cl)cc1	none (no result: CHOP inh)
COc1ccccc1Nc1nc(NCC(C)C)nc(N)c1[N+](=O)[O-]	CHOP inh 101 | CHOP confirm inactive
Cc1ccc(S(=O)(=O)N2C[C@@H](C)[C@]3(C2)[C@H](O)[C@H](OC(=O)Nc2cccs2)C[C@H]2C(=O)N(c4ccccc4)C(=O)[C@H]23)cc1	none (no result: UPR CHOP act, XBP1 UPR activ, CHOP inh)
O=C(Nc1ccc(S(=O)(=O)N2CCOCC2)cc1)c1ccc(CN2CCc3ccccc3C2)cc1	CHOP inh 101.0 (no result: FXN GAA850 act) | CHOP confirm 89.2
CCc1ccc(C(=O)/C=C/c2ccc([N+](=O)[O-])o2)cc1	CHOP inh 106 | CHOP confirm 140
COc1cccc(C(NC(C)=O)c2nc(-c3ccc4ccccc4c3)cs2)c1 (configuration not stated)	none (no result: UPR CHOP act, XBP1 UPR activ, CHOP inh)
